{"data": "Results collected from several papers", "read-out": "cell growth or viability", "note": "Lines come from different studies, so protocols differ."}
{"Structure (SMILES)": "O=C(Nc1ccc(-c2ccccc2)cc1)c1cnn(-c2ccc([N+](=O)[O-])cc2)c1C(F)(F)F", "cell line": "LX-2", "test": "MTS", "setting": "50 µM, 72 h", "endpoint": "inhibition", "value": "12.4%"}
{"Structure (SMILES)": "CC(C)C[C@H](NC(=O)[C@H](Cc1ccccc1)NC(=O)c1cnccn1)B(O)O", "cell line": "HepG2", "test": "ATP luminescence", "setting": "48 h", "endpoint": "EC50", "value": "7 pM"}
{"Structure (SMILES)": "COc1ccc(NC(=O)Nc2ccc(-c3cn(Cc4ccc(C)cc4)nn3)cc2)cc1", "cell line": "Huh-7", "test": "CCK-8", "setting": "50 µM, 72 h", "endpoint": "viability", "value": "64.7%"}
{"Structure (SMILES)": "O=[N+]([O-])c1cc(I)c(O)c(C=NNc2ccc(Br)cc2)c1", "cell line": "HEK-293T", "test": "MTT", "setting": "24 h", "endpoint": "IC50", "value": "11.4 µM"}
{"Structure (SMILES)": "O=C(Nc1ccc(Cl)cc1)Nc1ccc(-c2cn(Cc3ccc(Cl)cc3)nn2)cc1", "cell line": "Huh-7", "test": "CCK-8", "setting": "50 µM, 72 h", "endpoint": "viability", "value": "72.8%"}
{"Structure (SMILES)": "COc1cc(NC(=O)c2cnn(-c3ccc([N+](=O)[O-])cc3)c2C(F)(F)F)cc(OC)c1OC", "cell line": "LX-2", "test": "MTS", "setting": "50 µM, 72 h", "endpoint": "inhibition", "value": "11%"}
{"Structure (SMILES)": "O=C(Nc1ccc(Cl)cc1)Nc1ccc(-c2cn(Cc3cccc(Cl)c3)nn2)cc1", "cell line": "Huh-7", "test": "CCK-8", "setting": "50 µM, 72 h", "endpoint": "viability", "value": "70.4%"}
{"Structure (SMILES)": "Cc1nc(Nc2ncc(C(=O)Nc3c(C)cccc3Cl)s2)cc(N2CC[C@H](O)C2)n1", "cell line": "Ramos", "test": "ATP luminescence", "setting": "10 µM, 72 h", "endpoint": "inhibition", "value": "15%"}
{"Structure (SMILES)": "O=C(Nc1ccc(Cl)cc1)Nc1ccc(-c2cn(Cc3ccc(Br)cc3)nn2)cc1", "cell line": "Huh-7", "test": "CCK-8", "setting": "50 µM, 72 h", "endpoint": "viability", "value": "65%"}
{"Structure (SMILES)": "COc1ccc(NC(=O)NCc2cn(Cc3ccccc3C)nn2)cc1", "cell line": "Huh-7", "test": "CCK-8", "setting": "50 µM, 48 h", "endpoint": "viability", "value": "84.2%"}
{"Structure (SMILES)": "O=C(Nc1cccc(-c2cn(Cc3ccc(Br)cc3)nn2)c1)Nc1ccccc1Br", "cell line": "Huh-7", "test": "CCK-8", "setting": "50 µM, 48 h", "endpoint": "viability", "value": "61.2%"}
{"Structure (SMILES)": "O=C(Nc1ccc(Cl)cc1)Nc1cccc(-c2cn(Cc3cccc(Br)c3)nn2)c1", "cell line": "Huh-7", "test": "CCK-8", "setting": "50 µM, 72 h", "endpoint": "viability", "value": "14.5%"}
